According to ChEMBL document CHEMBL3779815, “Synthesis of newer 1,2,3-triazole linked chalcone and flavone hybrid compounds and evaluation of their antimicrobial and cytotoxic activities” (Eur J Med Chem, 2016):
≈ marks a conversion by molar mass, not a printed value.

Columns and labels:
Staphylococcus aureus = assay: Antibacterial activity against Staphylococcus aureus […] after 18 to 24 hrs by micro-dilution method; format: functional
Enterococcus faecalis = assay: Antibacterial activity against Enterococcus faecalis ATCC 29212 after 18 to 24 hrs by micro-dilution assay; format: functional
Escherichia coli = assay: Antibacterial activity against Escherichia coli ATCC 35218 after 18 to 24 hrs by micro-dilution method; format: functional
Pseudomonas aeruginosa = assay: Antibacterial activity against Pseudomonas aeruginosa […] after 18 to 24 hrs by micro-dilution method; format: functional
Shigella boydii = assay: Antibacterial activity against Shigella boydii clinical isolate after 18 to 24 hrs by micro-dilution method; format: functional
Klebsiella pneumoniae = assay: Antibacterial activity against Klebsiella pneumoniae ATCC 27736 after 18 to 24 hrs by micro-dilution method; format: functional
Candida albicans [1] = assay: Antifungal activity against Candida albicans ATCC 90028 after 18 to 24 hrs by micro-dilution method; format: functional
Outline: (§1)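 Microdilution MIC run as the antibacterial protocol but on Sabouraud dextrose […] pH 7.3±0.2; compounds 100 to 0.78 μg/mL in twofold steps; saline-prepared inocula 1-2 × 10⁷ cfu/mL, 0.01 mL added; 37 °C aerobic, 18-24 h; MIC read as lowest concentration without visible growth or turbidity; fluconazole reference.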

Candida albicans [2] = assay: Antifungal activity against Candida albicans clinical isolate after 18 to 24 hrs by micro-dilution method; format: functional; outline: as §1
Candida tropicalis = assay: Antifungal activity against Candida tropicalis ATCC 750 after 18 to 24 hrs by micro-dilution method; format: functional; outline: as §1
Candida parapsilosis = assay: Antifungal activity against Candida parapsilosis ATCC 22019 after 18 to 24 hrs by micro-dilution method; format: functional; settings: Lodderomyces parapsilosis; outline: as §1
Cryptococcus neoformans = assay: Antifungal activity against Cryptococcus neoformans clinical isolate after 18 to 24 hrs by micro-dilution method; format: functional; outline: as §1
Arthrodermataceae = assay: Antifungal activity against Dermatophyte clinical isolate after 18 to 24 hrs by micro-dilution method; format: functional; outline: as §1
Aspergillus niger = assay: Antifungal activity against Aspergillus niger clinical isolate after 18 to 24 hrs by micro-dilution method; format: functional; outline: as §1
Aspergillus fumigatus = assay: Antifungal activity against Aspergillus fumigatus clinical isolate after 18 to 24 hrs by micro-dilution method; format: functional; outline: as §1
Plasmodium falciparum = assay: Antimalarial activity against erythrocytic stage of chloroquine sensitive Plasmodium falciparum 3D7 assessed as inhibition of parasitemia after 48 hrs by Giemsa staining based microscopic analysis; format: functional, organism-based; settings: 3D7, 48 h
Outline: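 Asynchronous culture on human O⁺ erythrocytes, 1-1.5% parasitemia, 4% hematocrit, RPMI-1640 with HEPES, NaHCO₃, glutamine, gentamycin, Albumax II; drug 0.10-100 μg/mL, 48 h, 37 °C, medium changed at 24 h; triplicate wells; Giemsa thin smears, about 4,000 erythrocytes counted at 1,000X; % parasitemia inhibition versus control gives IC50.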

[3] = Cytotoxicity against human HuH7 cells after 72 hrs by MTT assay; format: cell-based, Huh-7
Outline: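 Huh-7 cells, 4 × 10³/well in DMEM with 10% FBS and penicillin-streptomycin-glutamine; eight 2-fold dilutions 100-0.78 μg/mL, 72 h; MTT added 2-4 h, then isopropanol/Triton X-100/HCl solubilization 2 h dark, RT; absorbance 570 nm; CC50 as mean of at least two experiments in duplicate.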

Row | Structure (SMILES) | MIC (Staphylococcus aureus) | MIC (Enterococcus faecalis) | MIC (Escherichia coli) | MIC (Pseudomonas aeruginosa) | MIC (Shigella boydii) | MIC (Klebsiella pneumoniae) | MIC (Candida albicans [1]) | MIC (Candida albicans [2]) | MIC (Candida tropicalis) | MIC (Candida parapsilosis) | MIC (Cryptococcus neoformans) | MIC (Arthrodermataceae) | MIC (Aspergillus niger) | MIC (Aspergillus fumigatus) | IC50 (Plasmodium falciparum) | CC50 at 72 h [3]
1 | COc1cc(OC)c2c(=O)cc(-c3ccc(OCc4cn(-c5ccccc5Cl)nn4)c(OCc4cn(-c5ccccc5Cl)nn4)c3)oc2c1 | > 100 µg/mL | > 100 µg/mL | > 100 µg/mL | > 100 µg/mL | > 100 µg/mL | > 100 µg/mL | 12.5 µg/mL (≈ 17.9 µM) | 12.5 µg/mL (≈ 17.9 µM) | 12.5 µg/mL (≈ 17.9 µM) | 12.5 µg/mL (≈ 17.9 µM) | 6.25 µg/mL (≈ 8.96 µM) | 12.5 µg/mL (≈ 17.9 µM) | 12.5 µg/mL (≈ 17.9 µM) | 12.5 µg/mL (≈ 17.9 µM) | 8.98 µg/mL (≈ 12.9 µM) | > 100 µg/mL
2 | COc1cc(OC)c2c(=O)cc(-c3ccc(OCc4cn(-c5ccc(Cl)cc5)nn4)c(OCc4cn(-c5ccc(Cl)cc5)nn4)c3)oc2c1 | 12.5 µg/mL (≈ 17.9 µM) | 12.5 µg/mL (≈ 17.9 µM) | 6.25 µg/mL (≈ 8.96 µM) | 12.5 µg/mL (≈ 17.9 µM) | 25 µg/mL (≈ 35.8 µM) | 12.5 µg/mL (≈ 17.9 µM) | > 100 µg/mL | > 100 µg/mL | > 100 µg/mL | > 100 µg/mL | > 100 µg/mL | > 100 µg/mL | > 100 µg/mL | > 100 µg/mL | 11.3 µg/mL (≈ 16.2 µM) | > 100 µg/mL
3 | COc1cc(OC)c2c(=O)cc(-c3ccc(OCc4cn(-c5ccc(F)cc5F)nn4)c(OCc4cn(-c5ccc(F)cc5F)nn4)c3)oc2c1 | > 100 µg/mL | 100 µg/mL (≈ 143 µM) | > 100 µg/mL | > 100 µg/mL | > 100 µg/mL | > 100 µg/mL | 50 µg/mL (≈ 71.4 µM) | > 100 µg/mL | > 100 µg/mL | 100 µg/mL (≈ 143 µM) | > 100 µg/mL | > 100 µg/mL | > 100 µg/mL | > 100 µg/mL | 9.25 µg/mL (≈ 13.2 µM) | > 100 µg/mL
4 | COc1cc(OC)c2c(=O)cc(-c3ccc(OCc4cn(-c5ccc(F)cc5Cl)nn4)c(OCc4cn(-c5ccc(F)cc5Cl)nn4)c3)oc2c1 | > 100 µg/mL | > 100 µg/mL | > 100 µg/mL | > 100 µg/mL | > 100 µg/mL | > 100 µg/mL | 12.5 µg/mL (≈ 17 µM) | 12.5 µg/mL (≈ 17 µM) | 6.25 µg/mL (≈ 8.52 µM) | 12.5 µg/mL (≈ 17 µM) | 12.5 µg/mL (≈ 17 µM) | 6.25 µg/mL (≈ 8.52 µM) | 12.5 µg/mL (≈ 17 µM) | 12.5 µg/mL (≈ 17 µM) | 14.5 µg/mL (≈ 19.7 µM) | > 100 µg/mL

Further lines, with some results ahead:

Row | MIC (Staphylococcus aureus) | MIC (Enterococcus faecalis) | MIC (Escherichia coli) | MIC (Pseudomonas aeruginosa) | MIC (Shigella boydii) | MIC (Klebsiella pneumoniae) | MIC (Candida albicans [1]) | MIC (Candida albicans [2]) | MIC (Candida tropicalis) | MIC (Candida parapsilosis) | MIC (Cryptococcus neoformans) | MIC (Arthrodermataceae) | MIC (Aspergillus niger) | MIC (Aspergillus fumigatus) | IC50 (Plasmodium falciparum) | Structure (SMILES) | CC50 at 72 h [3]
5 | 50 µg/mL (≈ 96.2 µM) | 50 µg/mL (≈ 96.2 µM) | 100 µg/mL (≈ 192 µM) | 50 µg/mL (≈ 96.2 µM) | > 100 µg/mL | 100 µg/mL (≈ 192 µM) | > 100 µg/mL | > 100 µg/mL | > 100 µg/mL | > 100 µg/mL | > 100 µg/mL | > 100 µg/mL | > 100 µg/mL | > 100 µg/mL | 12.1 µg/mL (≈ 23.2 µM) | COc1cc(OC)c2c(=O)cc(-c3ccc(OCc4cn(-c5ccccc5Cl)nn4)c(OC)c3)oc2c1 | > 100 µg/mL
6 | > 100 µg/mL | > 100 µg/mL | > 100 µg/mL | > 100 µg/mL | > 100 µg/mL | > 100 µg/mL | > 100 µg/mL | > 100 µg/mL | > 100 µg/mL | > 100 µg/mL | > 100 µg/mL | > 100 µg/mL | > 100 µg/mL | > 100 µg/mL | 4.79 µg/mL (≈ 9.19 µM) | COc1cc(OC)c2c(=O)cc(-c3ccc(OCc4cn(-c5ccc(F)cc5F)nn4)c(OC)c3)oc2c1 | > 100 µg/mL
7 | > 100 µg/mL | > 100 µg/mL | > 100 µg/mL | > 100 µg/mL | > 100 µg/mL | > 100 µg/mL | 12.5 µg/mL (≈ 23.2 µM) | 12.5 µg/mL (≈ 23.2 µM) | 12.5 µg/mL (≈ 23.2 µM) | 12.5 µg/mL (≈ 23.2 µM) | 6.25 µg/mL (≈ 11.6 µM) | 12.5 µg/mL (≈ 23.2 µM) | 50 µg/mL (≈ 92.9 µM) | 50 µg/mL (≈ 92.9 µM) | 4.48 µg/mL (≈ 8.33 µM) | COc1cc(OC)c2c(=O)cc(-c3ccc(OCc4cn(-c5ccc(F)c(Cl)c5)nn4)c(OC)c3)oc2c1 | > 100 µg/mL
8 | > 100 µg/mL | 100 µg/mL (≈ 192 µM) | > 100 µg/mL | > 100 µg/mL | > 100 µg/mL | > 100 µg/mL | 50 µg/mL (≈ 96.2 µM) | 12.5 µg/mL (≈ 24 µM) | 50 µg/mL (≈ 96.2 µM) | 50 µg/mL (≈ 96.2 µM) | 12.5 µg/mL (≈ 24 µM) | 12.5 µg/mL (≈ 24 µM) | 50 µg/mL (≈ 96.2 µM) | 50 µg/mL (≈ 96.2 µM) | 5.19 µg/mL (≈ 9.98 µM) | COc1cc(OC)c2c(=O)cc(-c3ccc(OCc4cn(-c5ccc(Cl)cc5)nn4)c(OC)c3)oc2c1 | > 100 µg/mL
9 | 50 µg/mL (≈ 92.9 µM) | > 100 µg/mL | 50 µg/mL (≈ 92.9 µM) | > 100 µg/mL | 50 µg/mL (≈ 92.9 µM) | > 100 µg/mL | 12.5 µg/mL (≈ 23.2 µM) | 12.5 µg/mL (≈ 23.2 µM) | 12.5 µg/mL (≈ 23.2 µM) | 12.5 µg/mL (≈ 23.2 µM) | 12.5 µg/mL (≈ 23.2 µM) | 25 µg/mL (≈ 46.5 µM) | 12.5 µg/mL (≈ 23.2 µM) | 12.5 µg/mL (≈ 23.2 µM) | 3.85 µg/mL (≈ 7.16 µM) | COc1cc(OC)c2c(=O)cc(-c3ccc(OCc4cn(-c5ccc(F)cc5Cl)nn4)c(OC)c3)oc2c1 | > 100 µg/mL
10 | > 100 µg/mL | > 100 µg/mL | 100 µg/mL (≈ 136 µM) | 100 µg/mL (≈ 136 µM) | > 100 µg/mL | > 100 µg/mL | > 100 µg/mL | > 100 µg/mL | 100 µg/mL (≈ 136 µM) | > 100 µg/mL | > 100 µg/mL | > 100 µg/mL | 100 µg/mL (≈ 136 µM) | > 100 µg/mL | 10.4 µg/mL (≈ 14.2 µM) | COc1cc(OC)c2c(=O)cc(-c3ccc(OCc4cn(-c5ccc(F)c(Cl)c5)nn4)c(OCc4cn(-c5ccc(F)c(Cl)c5)nn4)c3)oc2c1 | > 100 µg/mL
